# This is a sample that favours compounds with a hit; in the whole collection about 1.9% have one here.
# ABHD5 PLIN5 PPI = inhibitors of human ABHD5-perilipin-5 interaction | Q00G26+Q8WTS1 | Split G. princeps luciferase complementation, luminescence, 4 h | inhibition, % at 4 µM | 360,000 compounds, 0.78% hits | AID 602281;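 active = inhibition above the mean inhibition across every tested compound plus 3 SD, cut at about 22% in these data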;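 note: 0% = DMSO only wells and the 100% control is not disclosed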
# Rad51 HR inh = Rad51 (human) homologous recombination inhibition; 200,000 compounds, 0.085% hits; hRad51 DNA strand exchange, fluorescence dequenching; AID 1385; Q06609; inhibition, % at 10 µM;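 active = inhibition above 40% at the single screening dose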;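 note: 0% = DMSO control wells and 100% = blanks with heterologous ssDNA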
# Target sequence (Q06609 whole entry, looked up): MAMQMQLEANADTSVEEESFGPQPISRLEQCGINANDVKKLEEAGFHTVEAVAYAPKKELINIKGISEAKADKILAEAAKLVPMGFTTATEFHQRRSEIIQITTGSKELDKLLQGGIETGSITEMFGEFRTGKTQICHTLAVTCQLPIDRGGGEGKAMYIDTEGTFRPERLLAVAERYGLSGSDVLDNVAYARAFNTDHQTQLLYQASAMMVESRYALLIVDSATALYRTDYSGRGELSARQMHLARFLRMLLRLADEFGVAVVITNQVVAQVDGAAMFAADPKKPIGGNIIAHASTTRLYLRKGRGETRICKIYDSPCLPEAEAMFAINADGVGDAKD
#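 System: hRad51 filaments on single-stranded DNA; reagent: Fluorescein- and BHQ1-tagged 47-mer duplex; compound dosing: one concentration, 10 µM final; timing: filaments 15 min 37 °C, then compound 30 min; measured by: fluorescein emission 520 nm, excitation 485 nm; benchmarks: per-plate controls and blanks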
# H9c2 TAG inh = reduces triacylglycerol accumulation in H9c2 cells. 230,000 compounds, 0.66% hits. inhibition, % at 12.5 µM. Nile Red lipid (TAG) fluorescence; cells loaded with 200 µM oleic acid. AID 651582;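 active = pattern-corrected inhibition of lipid staining of at least 50% with the nuclear-stain viability signal not falling by more than 50%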;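 note: 0% = DMSO wells and 100% = triacsin C control wells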
# Hsp70 activator = Hsp70 transcriptional activation, primary screen; 200,000 compounds, 0.04% hits; activation, % at 10 µM; HeLa Hsp70 promoter luciferase reporter, luminescence; scaled: vehicle 0, proteasome-inhibitor control 100%;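 active = activation above the mean across all tested compounds plus 3 SD, cutoff set per campaign, cut at about 5.5% in these data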;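 note: 100% = MG132 at 30 µM as the positive control and 0% = DMSO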
# HIF act = HIF pathway transcriptional activation | U2OS HRE-luciferase reporter, luminescence; normalized: DMSO 0%, desferrioxamine 100% | activation, % at 7.5 µM (by protocol) | 300,000 compounds, 0.32% hits;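 active = mean activation of at least 10% of the iron chelator positive control signal, with at least half of replicates also reaching 10%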
# FXN GAA850 act = frataxin GAA850 promoter activation; HEK293 lucGAA850 FXN promoter luciferase reporter, 24 h; percent of 10 µM SAHA response; activation, % at 6 µM; 360,000 compounds, 0.56% hits; AID 540364;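 active = activation above the average of all compounds screened plus 3 SD, cutoff fixed separately per campaign, cut at about 7.5% in these data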;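 note: 0% = DMSO wells and 100% = 10 µM SAHA wells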
# GAA30 FXN cntr = activates GAA30 frataxin promoter, counter-screen for GAA850 activators. activation, % at 6 µM. HEK293 lucGAA30 FXN promoter luciferase, 24 h; DMSO = 0%, 5 µM ipriflavone = 100%. shares compounds with FXN GAA850 act. 1,900 compounds, 66% hits;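 active = mean activation above the mean of solvent-only control wells plus 3 SD, cut at about 22% in these data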;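 note: counterscreen of GAA850 promoter hits where activity marks nonselective or luminescence artifacts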
# GAA850 confirm = confirmation of GAA850 frataxin (FXN) promoter activators; HEK293 lucGAA850 FXN promoter luciferase reporter, 24 h; 100% = activation by SAHA; activation, % at 6 µM; shares compounds with FXN GAA850 act; AID 588351; 1,900 compounds, 86% hits;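 active = mean activation above a set limit taken from the primary screen, cut at about 8% in these data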;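 note: 0% = DMSO wells and 100% = 10 µM SAHA wells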
# ABHD5 PLIN5 conf = confirmation of human ABHD5-PLIN5 interaction inhibitors; shares compounds with ABHD5 PLIN5 PPI; biochemical ABHD5-PLIN5 interaction, luminescence; inhibition, % at 4 µM; 2,200 compounds, 67% hits; AID 651612; in the data active = inhibition above about 23%;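 note: 0% = DMSO vehicle wells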
# HNF4 split-luc = counter-screen for ABHD5-PLIN5 inhibitors: HNF4 split-luciferase. HNF4 dimerization, luminescence, biochemical. inhibition, % at 4 µM. shares compounds with ABHD5 PLIN5 PPI. 2,200 compounds, 77% hits. AID 651674;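 active = mean inhibition across replicate wells exceeding the computed hit threshold, cut at about 13% in these data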;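 note: light from luciferase halves that rejoin when HNF4 fusion proteins dimerize; 0% = DMSO only wells and the 100% control is not given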
# Active calls of the source: *; . = no result shown.
SMILES,ABHD5 PLIN5 PPI,Rad51 HR inh,H9c2 TAG inh,Hsp70 activator,HIF act,FXN GAA850 act,others
O=C(O)CCn1cc(C=C2C(=O)NC(=S)NC2=O)c(-c2ccccc2)n1,7,.,-4,0,0,1,
C/C1=C\[C@@H](C)C/C=C/[C@H]2[C@@H]3O[C@]3(C)[C@@H](C)[C@H]3[C@H](Cc4c[nH]c5ccccc45)NC(=O)[C@]32C(=O)/C=C/C(=O)[C@@H]1O,70*,7,.,0,-2,8.8*,GAA30 FXN cntr=-16;GAA850 confirm=46*
Cc1[nH]c2ccc(OC(F)(F)F)cc2c1CCNCc1ccc(Cl)cc1,9,.,.,.,-2,13*,GAA30 FXN cntr=10;GAA850 confirm=8.9*
CCN[C@@H](C)Cc1cccc(C(F)(F)F)c1,-1,.,.,.,.,14*,GAA30 FXN cntr=12;GAA850 confirm=6
O=C1CC(c2cccnc2)=NN1c1ccc(Cl)cc1Cl,23*,16,4,0,0,1,ABHD5 PLIN5 conf=0;HNF4 split-luc=0
N#CC(=C(O)c1ccc(S(=O)(=O)N(CCCl)CCCl)cc1)c1nc2ccccc2[nH]1,4,.,-4,.,.,1,
Cc1cc(C)n(-c2ccc(NN=C(C#N)C#N)cc2)n1,44*,1,4,.,2,-6,ABHD5 PLIN5 conf=49*;HNF4 split-luc=43*
COC(=O)C1=Nc2ccccc2/C1=C\c1c(O)n(C)c(=O)n(C)c1=O,12,-17,-7,.,0,1,
CN(C)C(=O)Oc1ccc(-c2cn3cc(Cl)ccc3n2)cc1,2,7,.,0,1,5,
COC(=O)C1=C(c2cccc(OCc3ccccc3)c2)C[C@@H]2CC[C@H]1N2C(=O)NCc1ccc(N(C)C)cc1,4,.,15,.,.,-5,
CCCCn1c(NC(=O)c2ccco2)c(C(=O)OCC)c2nc3ccccc3nc21,31*,-8,.,0,2,-3,ABHD5 PLIN5 conf=41*;HNF4 split-luc=62*
Cc1ccc(-c2nc3ccc(Cl)cc3n2OC(=O)N(C)C)cc1,1,2,-15,0,4,7.7*,GAA30 FXN cntr=109*;GAA850 confirm=41*
CCN(CC)CCN/N=C(\C)c1c(O)[nH]c(=O)[nH]c1=O,4,18,3,.,0,0,
Cc1cc(C)cc(N2C(=O)NC(=O)/C(=C\c3cccn3-c3ccccc3)C2=O)c1,25*,.,2,0,-1,6,ABHD5 PLIN5 conf=58*;HNF4 split-luc=70*
O=C1NC(=O)N(c2ccc(Cl)cc2)C(=O)/C1=C/c1coc2ccc(O)cc2c1=O,25*,1,-3,.,0,0,ABHD5 PLIN5 conf=87*;HNF4 split-luc=81*
O=C1NCN(c2ccccc2)C12CCN(C(c1cc3ccccc3o1)c1nnnn1C1CCCCC1)CC2 (stereo unspecified),0,.,.,.,.,.,
O=C(O)c1ccc(-n2c(O)c(/C=C3\C=Nc4ccccc43)c(=O)[nH]c2=O)cc1,29*,.,.,.,2,-1,ABHD5 PLIN5 conf=32*;HNF4 split-luc=54*
Cc1ccccc1-n1c(O)c(C(c2ccncc2)c2c(O)n(-c3ccccc3C)c(=O)[nH]c2=O)c(=O)[nH]c1=O,26*,-14,-11,.,3,1,ABHD5 PLIN5 conf=55*;HNF4 split-luc=66*
COc1cc(O)cc2c1cc([N+](=O)[O-])c1c(C(=O)O)cc3c(c12)OCO3,-6,.,.,.,.,3,
OC12ONC(c3ccccn3)C1N1CCC2CC1 (stereo unspecified),52*,-1,.,0,0,18*,GAA30 FXN cntr=34*;GAA850 confirm=16*;ABHD5 PLIN5 conf=2;HNF4 split-luc=25*
COc1ccc(N2C(=O)/C(=C/c3ccc(N(C)C)o3)C(=O)NC2=S)cc1,23*,.,.,.,1,0,
CC(=O)N[C@@H]1CC[C@@]2(O)[C@H]3Cc4ccc(O)c5c4[C@@]2(CCN3CC2CC2)[C@@H]1O5,2,.,.,.,.,-3,
CC12CCC3C(CC=C4CC(O)CCC43C)C1CC(=CN1CCOCC1)C2=O (stereo unspecified),7,.,-5,.,.,2,
Nc1cc(Cl)c2nonc2c1[N+](=O)[O-],20,-9,.,0,.,43*,GAA30 FXN cntr=14;GAA850 confirm=86*
COc1cc2nc(CN3CC=C(c4ccccc4)CC3)[nH]c(=O)c2cc1OC,6,.,73*,.,0,22*,GAA30 FXN cntr=77*;GAA850 confirm=61*
SMILES,ABHD5 PLIN5 PPI,Rad51 HR inh,H9c2 TAG inh,Hsp70 activator,HIF act,FXN GAA850 act,others
C/C=C1\CN2[C@H]3C[C@@]45c6ccccc6N(C)[C@H]4[C@@H]2CC1C3[C@H]5O (stereo partly specified),-8,2,.,.,0,-1,
CCN(CC)P(c1n(C)cc[n+]1C)N(CC)CC,4,3,10,0,-1,0,
NC(N)=N/N=C/c1cn(-c2ccccc2)nc1-c1cccs1,2,7,124*,0,-10,2,
CC(=NNC(=S)N1CC2CCC(CC2)C1)c1nccs1,4,.,11,.,.,12*,GAA30 FXN cntr=-66;GAA850 confirm=4
CC1CCC(N2CCN(C(=O)COc3ccccc3)CC2)CC1 (stereo unspecified),1,.,.,.,-4,2,
O=C1NC(=O)N(Cc2ccco2)C(=O)/C1=C\c1cccn1CCOc1ccc(Cl)cc1,2,1,-33,0,0,0,
O=C(NC1CCCCC1)Oc1cc2oc(=O)sc2cc1Cl,69*,-19,6,.,0,6,ABHD5 PLIN5 conf=-39;HNF4 split-luc=14*
O=C1NC(=O)C(=Cc2ccc(N3CCN(C(=O)c4ccccc4)CC3)c([N+](=O)[O-])c2)C(=O)N1,41*,18,.,0,0,2,ABHD5 PLIN5 conf=91*;HNF4 split-luc=90*
Cc1cc(C)cc(N2C(=O)NC(=O)/C(=C\c3cccn3-c3ccc(Cl)cc3)C2=O)c1,-3,1,.,0,0,0,
O=C1CC(=O)N(c2ccc(Cl)cc2Cl)C(=O)N1,16,-7,.,0,-1,1,
FCCN(CCF)c1cccc(Cl)c1,.,0,.,.,0,.,
CCn1c(NN=O)nc2ccccc21,6,20,43,0,5,0,
CN(C)[C@@H]1C(=O)C(C(N)=O)=C(O)[C@@]2(O)C(=O)C3=C(O)c4c(O)ccc(Cl)c4[C@@](C)(O)[C@H]3C[C@@H]12,-11,.,.,.,0,13*,GAA30 FXN cntr=41*;GAA850 confirm=15*
COCCCNC(=O)Cn1cc(/C=C2\C(=O)NC(=O)N(c3ccccc3F)C2=O)c2ccccc21,27*,.,.,.,1,3,
CCCCCCn1c(N)c(C(=O)NCCN2CCOCC2)c2nc3ccccc3nc21,8,-5,-6,0,0,-1,
